Calls of active or inactive are those of the source. No cut-off for these calls is given here.
Experiments:
HT-29 [1] = assay: Inhibition of Wnt signaling in human HT29 cells assessed as inhibition of beta-catenin-mediated Tcf/Lef transcriptional activity after 24 hrs by dual luciferase reporter gene assay relative to control; format: cell-based; conditions: HT-29, 24 h
HT-29 [2] = assay: Antiproliferative activity against human HT-29 cells after 72 hrs by MTT assay; format: functional; conditions: HT-29, 72 h
Method in brief: (§1)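 Cells grown in DMEM with 10% FBS, penicillin G, streptomycin and L-glutamine, seeded 7 x 10^3 per well, left 24 h, then exposed to scalar concentrations in complete medium for 72 h at 37 °C, 5% CO2. Viability read by MTT; IC50 taken as the concentration giving 50% inhibition of proliferation.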

LoVo = assay: Antiproliferative activity against human LoVo cells after 72 hrs by MTT assay; format: functional; method in brief: as §1
HepG2 = assay: Antiproliferative activity against human HepG2 cells after 72 hrs by MTT assay; format: functional; conditions: HepG2, 72 h; method in brief: as §1
A549 = assay: Antiproliferative activity against human A549 cells after 72 hrs by MTT assay; format: functional; conditions: A549, 72 h; method in brief: as §1
HT-29 [3] = assay: Inhibition of Wnt signaling in human HT29 cells assessed as inhibition of beta-catenin-mediated Tcf/Lef transcriptional activity at 25 uM after 24 hrs by dual luciferase reporter gene assay relative to control; format: cell-based
Method in brief: (§2)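 HT-29 cells (1.4 x 10^4) were co-transfected with 1 µg BAT-LUX, which carries 7 TCF sites and the siamois promoter driving firefly luciferase, plus 1 µg Renilla vector. Cells were then treated at 37 °C for 24 h, with or without the GSK-3β inhibitor LiCl. Dual-Glo readout; values are the mean firefly/Renilla ratio.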

HT-29 [4] = assay: Inhibition of Wnt signaling in human HT29 cells assessed as inhibition of beta-catenin-mediated Tcf/Lef transcriptional activity at 25 uM after 24 hrs by dual luciferase reporter gene assay relative to control in presence of GSK-3beta inhibitor LiCl; format: cell-based; method in brief: as §2
HT-29 [5] = assay: Inhibition of Wnt/beta-catenin signaling in human HT29 cells assessed as […] in axin2 mRNA expression at 25 uM after 24 hrs by quantitative real-time PCR assay; format: cell-based
Method in brief: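 Total RNA was extracted with TRIzol from HT-29 cells treated for 24 h. Transcripts were measured by real-time RT-PCR with GUS as the reference gene, and expression was expressed relative to untreated cells.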

Danio rerio = species: Danio rerio; assay: Inhibition of Wnt/beta-catenin signaling in zebrafish larvae assessed as inhibition of Tcf/Lef transcriptional activity at 10 uM after 72 hrs by GFP reporter assay; format: functional, organism-based
Method in brief: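 TCF/LEF-GFP reporter zebrafish were exposed from 24 hours post-fertilization for 72 h, with compounds dissolved in E3 medium that was renewed daily. GFP in the head and intestine was imaged by fluorescence stereomicroscope at 8X, alongside bright-field images.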

HT-29 [6] = assay: Inhibition of Wnt/beta-catenin signaling in human HT29 cells assessed as GSK3-beta dephosphorylation at Ser21/Ser9 residues at 25 uM after 24 hrs by Western blot analysis; format: cell-based
Method in brief: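 After 24 h exposure, HT-29 cells were washed in cold PBS, lysed on ice for 30 min and cleared at 15 000 g, 4 °C. 10 µg protein was run on 12% SDS-PAGE and transferred to PVDF. Blots were probed with specific primary antibodies, then peroxidase-labelled secondaries, and developed by ECL. β-actin re-probing served as the loading control.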

HT-29 [7] = assay: Inhibition of Wnt signaling in human HT29 cells assessed as increase in cytoplasmic beta-catenin at 25 uM after 24 hrs by fluorescence microscopy; format: cell-based
Method in brief: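 Cells were fixed in cold 4% formaldehyde for 15 min and stained with anti-β-catenin (mouse, 1:50), then an Alexa-conjugated secondary, with DAPI counterstain. Images were taken on a video-confocal microscope with a 60x objective.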

[8] = Antiproliferative activity against human fibroblasts after 72 hrs by MTT assay; format: cell-based, Fibroblast

IC50 (HT-29 [1]) [µM]	GI50 (HT-29 [2]) [µM]	GI50 (LoVo) [µM]	GI50 (HepG2) [µM]	GI50 (A549) [µM]	Compound	inhibition (HT-29 [3])	inhibition (HT-29 [4])	inhibition (HT-29 [5])	inhibition (Danio rerio)	inhibition (HT-29 [6])	inhibition (HT-29 [7])	GI50 at 72 h [8] [µM]
52.6	82.9	65.2	> 100	> 100	Cc1ccc2nc(-c3ccc(N)cc3)cn2c1							
72.2	40	54.5	60.8	18.7	CC(C)COc1cc(N)nc(SCc2ccccc2)n1							
57.8	> 100	70.6	35.9	36.6	COc1cc(OC)n2cc(-c3ccc([N+](=O)[O-])cc3)nc2n1							
67	> 100	61.9	> 100	7	COc1cc(OC)n2cc(-c3ccc(N(Cc4ccccc4)Cc4ccccc4)cc3)nc2n1							
> 100	53.9	53.7	49	46.2	Nc1cc(OCc2ccccc2)nc(SCc2ccccc2)n1							
81.8	59.9	54.9	75.1	75.7	CCCSc1nc(NC(C)=O)cc(OCc2ccccc2)n1							
	> 100	63.1	95.4	> 100	O=C(Nc1cccc2cccnc12)c1ccc(N2C(=O)[C@@H]3[C@H](C2=O)[C@@H]2C=C[C@H]3C2)cc1	Active	Active	Active	Active			
> 100	35.7	53.9	64.4	19.9	CC(=O)Nc1cc(OCC(C)C)nc(SCc2ccccc2)n1							
22.3	88.2	54.2	87.1	51	CCCSc1nc(N)cc(OCc2ccccc2)n1							
42.2	93.6			> 100	Cc1ccn2cc(-c3ccc(N)cc3)nc2c1							
6.2	> 100	> 100	> 100	> 100	Cc1ccc2nc(-c3ccc([N+](=O)[O-])cc3)cn2c1	Active	Active	Active		inactive	Active	
17.8	17.5				Cc1ccn2cc(-c3ccc(NCc4ccccc4)cc3)nc2c1							> 100
23.1	> 100			62.4	Cc1ccn2cc(-c3ccc([N+](=O)[O-])cc3)nc2c1							
46.2	65.8	40	42.9	35.2	CC(=O)Nc1cc(OCc2ccccc2)nc(SCc2ccccc2)n1							

Reference: ChEMBL document CHEMBL3286382, “Synthesis and biological evaluation of imidazo[1,2-a]pyrimidines and imidazo[1,2-a]pyridines as new inhibitors of the Wnt/β-catenin signaling” (Eur J Med Chem, 2014)
